Test results from ChEMBL document CHEMBL3352699 (J Med Chem, 2014).
Converted amounts (≈) assume the structure as drawn. Each block holds one molecule with its values, some of them ahead of it.

Experiments:
[1] = Octanol-water partition coefficient, log D of the compound at pH 7.4 by shake flask method; format: physicochemical
[2] = biological target: T1, Pyroglutamylated RF-amide peptide receptor (Homo sapiens, UniProt Q96P65); experiment: Inhibition of human GPR103 receptor expressed in CHOK1 cells by IP-1 assay; format: cell-based, CHO-K1
T1 sequence (Q96P65 whole entry): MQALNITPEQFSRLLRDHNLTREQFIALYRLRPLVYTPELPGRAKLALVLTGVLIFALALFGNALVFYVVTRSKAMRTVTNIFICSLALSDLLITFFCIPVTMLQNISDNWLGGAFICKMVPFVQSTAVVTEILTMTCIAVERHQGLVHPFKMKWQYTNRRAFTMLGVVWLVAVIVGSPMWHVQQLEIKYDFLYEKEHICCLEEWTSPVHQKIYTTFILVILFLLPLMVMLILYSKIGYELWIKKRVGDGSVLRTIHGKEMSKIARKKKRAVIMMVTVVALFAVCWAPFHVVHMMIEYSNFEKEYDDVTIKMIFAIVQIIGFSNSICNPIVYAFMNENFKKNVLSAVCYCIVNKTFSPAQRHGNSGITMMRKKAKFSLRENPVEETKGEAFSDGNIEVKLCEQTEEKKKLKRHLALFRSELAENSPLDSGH
Outline: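 Cryopreserved human QRFP/GPR103 receptor cell line thawed in stimulation buffer, preincubated with compound at 37 °C, 5% CO2, then stimulated with hQRFP43 at EC80 for 50 min at 37 °C. IP-1 read by HTRF (665/620 nm ratio). IC50 mean of N = 2−52 determinations, one to three replicates per concentration; CIR 2.0, MDR 2.8.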

[3] = biological target: T1, Pyroglutamylated RF-amide peptide receptor; experiment: Displacement of [125I]QRFP43 from human GPR103 receptor expressed in HEK cells after 90 mins incubation by scintillation counting; format: cell-based, HEK293
Outline: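 HEK membranes overexpressing human GPR103 incubated with compound and 0.25 nM 125I-hQRFP43 in 50 mM Tris pH 7.4, 1 mM EDTA, 0.1% BSA at 30 °C for 90 min. Bound radioligand separated by vacuum filtration and counted by scintillation. IC50 mean of N = 2−5 determinations, one replicate per concentration; CIR 1.7, MDR 2.1.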

[4] = Inhibition of mouse GPR103A receptor expressed in CHO cells by IP-1 assay; format: cell-based
Outline: (§1)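 CHO cells overexpressing mouse GPR103A or GPR103B thawed in stimulation buffer, preincubated with compound at 37 °C, 5% CO2, then stimulated with hQRFP43 at EC80 for 50 min at 37 °C. IP-1 measured by HTRF (665/620 nm ratio).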

[5] = Inhibition of mouse GPR103B receptor expressed in CHO cells by IP-1 assay; format: cell-based; outline: as §1
[6] = Solubility of the compound in HBSS buffer at pH 7.4 after 18 hrs by LC/MS/MS analysis; format: physicochemical
[7] = Intrinsic clearance in human hepatocytes measured per 10^6 cells; format: ADME, cell-based, Hepatocyte; details: read-out: CLH
Outline: (§2)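 Intrinsic clearance corrected for unspecific binding in the incubations. CIR 1.4 for human hepatocytes, 1.7 for human liver microsomes.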

[8] = Intrinsic clearance in human liver microsomes; format: ADME; details: read-out: CLH; outline: as §2
[9] = Apparent permeability across apical to basolateral side in human Caco2 cells by LC-MS/MS analysis; format: ADME, cell-based; details: Caco-2, read-out: permeability
Cytochrome P450 2D6 = Cytochrome P450 2D6 (Homo sapiens, UniProt P10635); experiment: Inhibition of human CYP2D6 after 20 to 50 mins by high-throughput fluorescence assay; format: ADME
[10] = biological target: Voltage-gated inwardly rectifying potassium channel KCNH2 (Homo sapiens, UniProt Q12809); experiment: Inhibition of human ERG expressed in CHO cells by electrophysiology assay; format: cell-based
[11] = biological target: Sodium channel protein type 5 subunit alpha (Homo sapiens, UniProt Q14524); experiment: Inhibition of human Nav1.5 expressed in CHO cells by electrophysiology assay; format: cell-based
[12] = biological target: Potassium voltage-gated channel subfamily E member 1 (Homo sapiens, UniProt P15382); experiment: Inhibition of human cardiac slowly activating delayed rectifier K+ channel expressed in CHO cells by electrophysiology assay; format: cell-based
Cytochrome P450 3A4 = Cytochrome P450 3A4 (Homo sapiens, UniProt P08684); experiment: Inhibition of human recombinant CYP3A4 after 20 to 50 mins by high-throughput fluorescence assay; format: ADME; details: recombinant enzyme
Cytochrome P450 1A2 = biological target: T2, Cytochrome P450 1A2 (Homo sapiens, UniProt P05177); experiment: Inhibition of human recombinant CYP1A2 after 20 to 50 mins by high-throughput fluorescence assay; format: ADME; details: recombinant enzyme
T2 sequence (P05177 whole entry): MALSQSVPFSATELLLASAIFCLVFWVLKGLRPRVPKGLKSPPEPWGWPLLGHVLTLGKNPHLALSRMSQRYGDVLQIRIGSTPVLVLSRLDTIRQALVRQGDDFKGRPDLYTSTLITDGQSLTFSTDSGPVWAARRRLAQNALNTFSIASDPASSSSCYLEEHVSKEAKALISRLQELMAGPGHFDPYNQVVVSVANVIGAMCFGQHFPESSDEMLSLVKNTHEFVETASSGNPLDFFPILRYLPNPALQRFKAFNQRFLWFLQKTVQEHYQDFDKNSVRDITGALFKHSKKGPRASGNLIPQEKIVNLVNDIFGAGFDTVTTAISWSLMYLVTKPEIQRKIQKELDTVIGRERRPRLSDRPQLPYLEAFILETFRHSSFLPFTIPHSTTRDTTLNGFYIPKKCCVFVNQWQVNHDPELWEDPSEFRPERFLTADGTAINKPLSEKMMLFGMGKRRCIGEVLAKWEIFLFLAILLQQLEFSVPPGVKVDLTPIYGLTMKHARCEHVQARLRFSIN

Cytochrome P450 2C8 = biological target: T3, Cytochrome P450 2C8 (Homo sapiens, UniProt P10632); experiment: Inhibition of human recombinant CYP2C8 after 20 to 50 mins by high-throughput fluorescence assay; format: ADME; details: recombinant enzyme
T3 sequence (P10632 whole entry): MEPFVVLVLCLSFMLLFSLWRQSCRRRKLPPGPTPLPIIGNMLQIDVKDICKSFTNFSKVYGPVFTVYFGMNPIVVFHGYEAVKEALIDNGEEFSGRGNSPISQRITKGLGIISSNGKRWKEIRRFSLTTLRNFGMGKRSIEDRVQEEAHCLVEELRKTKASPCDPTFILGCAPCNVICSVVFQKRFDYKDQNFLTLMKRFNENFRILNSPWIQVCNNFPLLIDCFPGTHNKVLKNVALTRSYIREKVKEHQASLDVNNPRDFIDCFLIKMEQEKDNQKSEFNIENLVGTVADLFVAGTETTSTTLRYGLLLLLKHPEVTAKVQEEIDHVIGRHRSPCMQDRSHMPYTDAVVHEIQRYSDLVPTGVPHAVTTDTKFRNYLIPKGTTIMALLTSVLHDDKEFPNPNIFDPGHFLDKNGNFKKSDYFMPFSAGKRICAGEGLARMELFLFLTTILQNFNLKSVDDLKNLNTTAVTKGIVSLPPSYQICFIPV

Cytochrome P450 2C9 = Cytochrome P450 2C9 (Homo sapiens, UniProt P11712); experiment: Inhibition of human recombinant CYP2C9 after 20 to 50 mins by high-throughput fluorescence assay; format: ADME; details: recombinant enzyme
Cytochrome P450 2C19 = Cytochrome P450 2C19 (Homo sapiens, UniProt P33261); experiment: Inhibition of human recombinant CYP2C19 after 20 to 50 mins by high-throughput fluorescence assay; format: ADME; details: recombinant enzyme
Sequence of Cytochrome P450 2C19 (P33261 whole entry): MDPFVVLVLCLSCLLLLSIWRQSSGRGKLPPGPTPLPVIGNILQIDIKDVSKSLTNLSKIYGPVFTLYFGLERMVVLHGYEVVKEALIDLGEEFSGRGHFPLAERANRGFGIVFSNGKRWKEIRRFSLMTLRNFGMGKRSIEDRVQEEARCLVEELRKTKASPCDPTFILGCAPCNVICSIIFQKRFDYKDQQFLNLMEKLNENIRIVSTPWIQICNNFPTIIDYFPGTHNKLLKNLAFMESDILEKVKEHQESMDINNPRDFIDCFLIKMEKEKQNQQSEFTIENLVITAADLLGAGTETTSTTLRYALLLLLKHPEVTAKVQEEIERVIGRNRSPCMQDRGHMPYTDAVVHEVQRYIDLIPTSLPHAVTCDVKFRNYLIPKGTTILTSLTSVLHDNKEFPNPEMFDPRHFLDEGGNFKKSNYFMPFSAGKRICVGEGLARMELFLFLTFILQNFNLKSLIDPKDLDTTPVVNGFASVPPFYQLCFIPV

Sequence of Sodium channel protein type 5 subunit alpha (Q14524 whole entry): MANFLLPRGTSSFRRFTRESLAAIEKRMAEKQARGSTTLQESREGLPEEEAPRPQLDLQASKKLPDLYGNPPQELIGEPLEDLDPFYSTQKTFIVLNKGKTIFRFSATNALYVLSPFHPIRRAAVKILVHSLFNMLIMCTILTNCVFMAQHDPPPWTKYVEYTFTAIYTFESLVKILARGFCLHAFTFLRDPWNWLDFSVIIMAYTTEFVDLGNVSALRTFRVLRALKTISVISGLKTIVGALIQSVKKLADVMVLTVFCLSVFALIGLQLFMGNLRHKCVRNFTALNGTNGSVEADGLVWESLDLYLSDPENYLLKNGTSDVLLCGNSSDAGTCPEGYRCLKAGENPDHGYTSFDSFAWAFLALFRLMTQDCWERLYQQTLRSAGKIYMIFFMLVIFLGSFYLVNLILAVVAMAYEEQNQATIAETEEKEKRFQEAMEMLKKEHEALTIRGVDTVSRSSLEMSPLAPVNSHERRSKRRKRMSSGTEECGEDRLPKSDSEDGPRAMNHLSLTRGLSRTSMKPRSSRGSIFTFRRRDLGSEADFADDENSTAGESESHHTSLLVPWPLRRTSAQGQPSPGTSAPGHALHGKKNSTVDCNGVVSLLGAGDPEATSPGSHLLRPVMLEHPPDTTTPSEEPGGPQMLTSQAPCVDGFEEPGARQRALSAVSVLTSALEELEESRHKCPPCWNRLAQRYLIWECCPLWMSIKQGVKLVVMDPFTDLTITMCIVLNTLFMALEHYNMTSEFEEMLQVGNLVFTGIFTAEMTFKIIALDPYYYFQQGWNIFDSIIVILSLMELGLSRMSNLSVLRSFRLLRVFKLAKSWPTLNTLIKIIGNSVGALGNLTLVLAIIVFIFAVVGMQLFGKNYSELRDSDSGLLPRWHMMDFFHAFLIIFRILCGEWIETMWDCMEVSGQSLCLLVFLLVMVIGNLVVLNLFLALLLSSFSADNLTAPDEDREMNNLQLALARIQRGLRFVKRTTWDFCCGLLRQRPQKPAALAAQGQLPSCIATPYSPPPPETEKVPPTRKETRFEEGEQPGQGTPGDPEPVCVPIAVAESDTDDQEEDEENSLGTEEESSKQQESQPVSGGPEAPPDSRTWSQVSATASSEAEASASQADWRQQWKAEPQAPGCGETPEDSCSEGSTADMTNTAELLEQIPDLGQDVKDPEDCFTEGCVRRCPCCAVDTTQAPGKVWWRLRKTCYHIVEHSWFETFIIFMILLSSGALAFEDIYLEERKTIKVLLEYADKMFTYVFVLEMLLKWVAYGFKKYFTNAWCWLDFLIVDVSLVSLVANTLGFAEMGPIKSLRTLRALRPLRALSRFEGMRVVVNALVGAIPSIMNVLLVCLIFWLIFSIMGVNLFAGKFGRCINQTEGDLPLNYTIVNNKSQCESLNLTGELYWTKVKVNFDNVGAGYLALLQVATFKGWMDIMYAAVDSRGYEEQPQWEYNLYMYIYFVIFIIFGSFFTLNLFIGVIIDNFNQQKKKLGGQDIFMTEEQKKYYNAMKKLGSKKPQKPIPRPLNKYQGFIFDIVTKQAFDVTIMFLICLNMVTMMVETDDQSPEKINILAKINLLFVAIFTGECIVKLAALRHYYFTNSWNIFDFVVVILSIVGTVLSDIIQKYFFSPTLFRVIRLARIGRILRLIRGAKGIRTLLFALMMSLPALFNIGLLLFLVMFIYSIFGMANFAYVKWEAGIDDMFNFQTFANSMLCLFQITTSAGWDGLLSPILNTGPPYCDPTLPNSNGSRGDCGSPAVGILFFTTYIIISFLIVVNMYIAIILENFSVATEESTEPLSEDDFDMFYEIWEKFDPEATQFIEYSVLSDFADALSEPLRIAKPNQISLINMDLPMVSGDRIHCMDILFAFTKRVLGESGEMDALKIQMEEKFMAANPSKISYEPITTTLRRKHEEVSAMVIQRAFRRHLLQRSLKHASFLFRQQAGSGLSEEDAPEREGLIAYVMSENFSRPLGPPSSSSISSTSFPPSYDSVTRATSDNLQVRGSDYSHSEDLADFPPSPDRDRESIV
Sequence of Cytochrome P450 2D6 (P10635 whole entry): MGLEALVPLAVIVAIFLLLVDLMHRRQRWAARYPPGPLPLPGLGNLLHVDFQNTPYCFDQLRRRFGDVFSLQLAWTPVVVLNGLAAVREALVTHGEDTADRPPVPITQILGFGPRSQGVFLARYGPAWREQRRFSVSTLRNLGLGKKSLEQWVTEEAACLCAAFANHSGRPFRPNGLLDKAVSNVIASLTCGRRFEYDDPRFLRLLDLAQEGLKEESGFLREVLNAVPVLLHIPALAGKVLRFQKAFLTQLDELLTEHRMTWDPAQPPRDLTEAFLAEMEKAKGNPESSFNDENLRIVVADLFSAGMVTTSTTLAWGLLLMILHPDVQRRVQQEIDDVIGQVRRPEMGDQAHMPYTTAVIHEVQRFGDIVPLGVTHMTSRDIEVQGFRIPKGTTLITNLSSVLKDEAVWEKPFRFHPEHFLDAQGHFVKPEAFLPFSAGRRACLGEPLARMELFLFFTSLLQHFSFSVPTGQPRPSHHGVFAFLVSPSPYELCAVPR
Sequence of Voltage-gated inwardly rectifying potassium channel KCNH2 (Q12809 whole entry): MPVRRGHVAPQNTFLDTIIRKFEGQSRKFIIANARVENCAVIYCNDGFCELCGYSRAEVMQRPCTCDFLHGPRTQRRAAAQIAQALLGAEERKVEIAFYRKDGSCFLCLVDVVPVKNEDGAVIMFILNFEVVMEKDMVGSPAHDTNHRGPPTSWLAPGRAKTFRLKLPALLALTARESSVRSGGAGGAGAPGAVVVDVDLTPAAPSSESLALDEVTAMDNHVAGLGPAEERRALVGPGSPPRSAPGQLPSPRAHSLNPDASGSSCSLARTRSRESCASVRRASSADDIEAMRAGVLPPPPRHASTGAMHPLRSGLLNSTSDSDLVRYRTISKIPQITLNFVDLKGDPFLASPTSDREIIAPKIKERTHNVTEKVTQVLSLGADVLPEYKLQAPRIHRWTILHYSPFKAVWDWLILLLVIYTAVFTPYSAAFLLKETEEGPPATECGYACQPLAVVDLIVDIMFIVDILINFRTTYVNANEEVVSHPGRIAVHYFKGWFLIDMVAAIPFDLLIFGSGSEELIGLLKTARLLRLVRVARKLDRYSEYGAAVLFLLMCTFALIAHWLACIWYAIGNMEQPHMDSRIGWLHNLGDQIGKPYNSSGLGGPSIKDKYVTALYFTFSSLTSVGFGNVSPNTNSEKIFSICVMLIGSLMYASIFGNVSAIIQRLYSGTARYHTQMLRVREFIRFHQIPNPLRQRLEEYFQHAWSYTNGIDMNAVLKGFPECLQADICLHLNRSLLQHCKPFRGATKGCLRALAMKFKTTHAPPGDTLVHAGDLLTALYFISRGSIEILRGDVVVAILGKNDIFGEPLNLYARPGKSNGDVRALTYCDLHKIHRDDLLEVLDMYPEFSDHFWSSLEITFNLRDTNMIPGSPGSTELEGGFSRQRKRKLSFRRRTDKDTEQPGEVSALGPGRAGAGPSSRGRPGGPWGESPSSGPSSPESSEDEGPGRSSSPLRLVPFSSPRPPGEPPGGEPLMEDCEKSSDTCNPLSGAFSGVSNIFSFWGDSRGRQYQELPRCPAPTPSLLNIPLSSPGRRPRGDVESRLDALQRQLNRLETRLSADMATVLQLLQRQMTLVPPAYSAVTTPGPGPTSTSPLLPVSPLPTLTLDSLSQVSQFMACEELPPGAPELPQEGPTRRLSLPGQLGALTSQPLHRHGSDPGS
Sequence of Cytochrome P450 2C9 (P11712 whole entry): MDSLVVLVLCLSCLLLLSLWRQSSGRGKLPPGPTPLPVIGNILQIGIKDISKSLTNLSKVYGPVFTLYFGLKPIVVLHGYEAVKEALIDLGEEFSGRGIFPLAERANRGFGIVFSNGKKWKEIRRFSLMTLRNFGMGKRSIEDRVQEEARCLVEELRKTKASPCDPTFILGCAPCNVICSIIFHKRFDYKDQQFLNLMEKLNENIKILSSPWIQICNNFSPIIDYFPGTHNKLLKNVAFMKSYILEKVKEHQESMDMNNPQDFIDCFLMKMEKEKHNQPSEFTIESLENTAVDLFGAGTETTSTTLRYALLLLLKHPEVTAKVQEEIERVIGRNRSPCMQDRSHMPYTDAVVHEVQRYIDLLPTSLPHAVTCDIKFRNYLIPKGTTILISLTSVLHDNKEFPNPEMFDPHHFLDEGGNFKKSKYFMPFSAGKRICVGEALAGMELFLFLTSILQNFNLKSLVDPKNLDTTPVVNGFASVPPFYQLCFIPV

- logD [1]: 3
- IC50 [2]: 70 nM
- IC50 [3]: 70 nM
- IC50 [4]: 90 nM
- IC50 [5]: 80 nM
- solubility at 18 h [6]: 62 µM (≈ 23.7 µg/mL)
- hepatocyte CLint [7]: 40 µL/min/1e6 cells
- microsomal CLint [8]: 156 µL/min/mg
- Papp A→B [9]: 7.8 ×10⁻⁶ cm/s
- IC50 (Cytochrome P450 2D6): 2900 nM
- IC50 [12]: 10500 nM
Compound: CN(C)Cc1ccc2c(c1)CCN(C(=O)c1cc3cc(Cl)ccc3n1C)C2
- IC50 [10]: 4900 nM
- IC50 [11]: 10300 nM

- logD [1]: 1.5
- IC50 [2]: 570 nM
Compound: CN(C)Cc1ccc2c(c1)CCN(C(=O)c1cc3cc(Cl)ncc3n1C)C2

- logD [1]: 0.9
- IC50 [2]: 2900 nM
Compound: CN(C)Cc1ccc2c(c1)CCN(C(=O)c1cc3ccncc3n1C)C2

- logD [1]: 1.7
- IC50 [2]: 240 nM
- IC50 [3]: 280 nM
- IC50 [4]: 330 nM
- IC50 [5]: 100 nM
- solubility at 18 h [6]: > 1000 µM
- hepatocyte CLint [7]: 5.3 µL/min/1e6 cells
- microsomal CLint [8]: 16 µL/min/mg
- Papp A→B [9]: 13.2 ×10⁻⁶ cm/s
- IC50 (Cytochrome P450 2D6): > 20000 nM
- IC50 [12]: > 33000 nM
- inhibition (INH) (Cytochrome P450 3A4): Not Active
- inhibition (INH) (Cytochrome P450 1A2): Not Active
- inhibition (INH) (Cytochrome P450 2C8): Not Active
- inhibition (INH) (Cytochrome P450 2C9): Not Active
- inhibition (INH) (Cytochrome P450 2C19): Not Active
Compound: CN(C)Cc1ccc2c(c1)CCN(C(=O)c1cc3cc(Br)ncc3n1C)C2
- IC50 [11]: > 33000 nM

- logD [1]: 1.3
- IC50 [2]: 18900 nM
Compound: Cc1cc2cc(C(=O)N3CCc4cc(CN(C)C)ccc4C3)n(C)c2cn1

- logD [1]: 2
- IC50 [2]: 130 nM
Compound: CN(C)Cc1ccc2c(c1)CCN(C(=O)c1cc3cc(I)ncc3n1C)C2

- logD [1]: 1.2
- IC50 [2]: 6000 nM
Compound: C#Cc1cc2cc(C(=O)N3CCc4cc(CN(C)C)ccc4C3)n(C)c2cn1

- logD [1]: 1.8
- IC50 [2]: 3300 nM
Compound: CN(C)Cc1ccc2c(c1)CCN(C(=O)c1cc3cc(C(F)(F)F)ncc3n1C)C2

- logD [1]: 3
- IC50 [2]: > 41000 nM
Compound: CN(C)Cc1ccc2c(c1)CCN(C(=O)c1cc3cc(-c4ccccc4)ncc3n1C)C2

- logD [1]: 2.1
- IC50 [2]: 110 nM
Compound: CC1CN(C(=O)c2cc3cc(Br)ncc3n2C)Cc2ccc(CN(C)C)cc21 (racemic)

- logD [1]: 2.2
- IC50 [2]: 500 nM
Compound: CC1c2ccc(CN(C)C)cc2CCN1C(=O)c1cc2cc(Br)ncc2n1C (racemic)

- logD [1]: 2.1
- IC50 [2]: 710 nM
Compound: CC1Cc2cc(CN(C)C)ccc2CN1C(=O)c1cc2cc(Br)ncc2n1C (racemic)
